Series [1] can be described thus: folding enthalpy; higher = less favourable; fluorescence melt of hairpins on a sequencing array, two-state fit. The conditions noted are these: sodium 0.088 M. The method, boiled down:
(§1)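 Folding enthalpy and melting temperature were estimated with bootstrapped two-state fits and combined across four replicates by inverse-variance weighting, with fitted temperatures raised by 9.35 °C to match UV melts. The data were Cy3 fluorescence of library hairpins, with annealed Cy3 and quencher oligos, on a sequenced MiSeq flow cell in 50 mM Na-HEPES pH 8.0, 25 mM NaCl, imaged in 2.5 °C steps up to 60 °C and normalised to pre-quench Cy3 and control constructs.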

The nature of series [2]: melting temperature; fluorescence melt of hairpins on a sequencing array, two-state fit, raised by 9.35 °C to match UV melts. The note with it: sodium 0.088 M. The essentials: as §1

Take GATCGTTGCACGATC ((((((...)))))): in series [1], the folding enthalpy is -38.6 kcal/mol. Moreover, the Tm in series [2] was determined as 60.7 °C.

For GGGAACGAAAGTTTACCC ((((((....)))..))), the folding enthalpy in series [1] is -21.1 kcal/mol. In addition, in series [2], the Tm came to 34.1 °C.

In the case of GCCCCTTCGAAAGAAGGC (((..(((....)))))), the folding enthalpy in series [1] was -8.55 kcal/mol. Also, the Tm in series [2] is 37 °C.

In the case of GACGTCGGAAACGGCGTC ((((.((....)).)))), in series [1], the folding enthalpy is -46.9 kcal/mol. Further, the Tm in series [2] was 62.3 °C.

With GGGTGGGGAAACCTACCC ((((.((....)).)))), the folding enthalpy in series [1] was -41.4 kcal/mol. In series [2], the Tm was found to be 54.5 °C.

Turning to GCGATTTGTCGC ((((....)))), the folding enthalpy in series [1] was -23.5 kcal/mol. In series [2], the Tm was found to be 54 °C.

GGCAACGAAAGTTTCGCC ((((((....)))..))): the folding enthalpy in series [1] is -19 kcal/mol. The Tm in series [2] came out at 41.8 °C.

As to GGACTCGAAAGAGGATCC ((((((....)))..))), in series [1], the folding enthalpy was -17.9 kcal/mol. Also, in series [2], the Tm worked out at 37 °C.

With GCCCGCGAAAGCGCTGGC ((((((....)))..))), the folding enthalpy in series [1] was -16.5 kcal/mol. Besides, the Tm in series [2] is 58.5 °C.

On to GTGGTTGGAAACAGTCAC (((..((....))..))), for which, in series [1], the folding enthalpy is -19.4 kcal/mol. Besides, in series [2], the Tm was 31.2 °C.

On to GAGTGCGAAAGCACCTC ((((((....))).))), for which the folding enthalpy in series [1] is -10.3 kcal/mol. Besides, the Tm in series [2] came out at 54.8 °C.

As for GGTAAACGAAAGTTACC (((.(((....)))))), the folding enthalpy in series [1] is -25.6 kcal/mol. The Tm in series [2] came out at 46 °C.

Turning to GTTCTCCGAAAGGAAAAC (((.(((....))).))), the folding enthalpy in series [1] was -25.2 kcal/mol. Also, the Tm in series [2] was 35.5 °C.

On to GACAGGGGAAACCCTGTC (((((((....))))))), for which the folding enthalpy in series [1] was -42.6 kcal/mol. Besides, in series [2], the Tm was found to be 66.4 °C.

For the sequence GCCGTGCGAAAGCATTGC ((..(((....)))..)), the folding enthalpy in series [1] is -12.6 kcal/mol. In addition, the Tm in series [2] was found to be 43.2 °C.

On to GAATGCGAAAGCAACTTC ((((((....)))..))), for which the folding enthalpy in series [1] is -13 kcal/mol. In series [2], the Tm is 36 °C.

Turning to GATTGCGGAAACGTAATC ((((.((....)).)))), the folding enthalpy in series [1] is -38.8 kcal/mol. Further, the Tm in series [2] was 47.6 °C.

As to GATCTAGCTTTAGATC ((((((....)))))), the folding enthalpy in series [1] is -26.7 kcal/mol. Further, in series [2], the Tm was determined as 38.8 °C.

CGGCCCGGAAACGGACCG (((.(((....))).))): the folding enthalpy in series [1] is -37.7 kcal/mol. In addition, in series [2], the Tm was found to be 57.6 °C.

Regarding GAAGTCGGAAACGACCTC ((.((((....)))).)), the folding enthalpy in series [1] was -13.6 kcal/mol. Also, in series [2], the Tm came to 37.2 °C.

GCGTTTGTACGC ((((....)))): the folding enthalpy in series [1] is -25.4 kcal/mol. In addition, the Tm in series [2] stood at 54.9 °C.

As to GACGACCGAAAGGTGTC (((.(((....)))))), the folding enthalpy in series [1] is -26.5 kcal/mol. Moreover, the Tm in series [2] is 52.2 °C.

Take GATCTATATGTAGATC ((((((....)))))): in series [1], the folding enthalpy was -35.4 kcal/mol. Further, the Tm in series [2] stood at 45.5 °C.

Turning to GATCTGACGGCAGATC ((((((....)))))), the folding enthalpy in series [1] is -49.4 kcal/mol. For the same sequence, the Tm in series [2] was 51.4 °C.

As to GCATGCGAAAGCATTGC ((((((....))).))), in series [1], the folding enthalpy was -21.3 kcal/mol. For the same sequence, the Tm in series [2] is 57.9 °C.

With GCTGACACGAAAGTGAGC (((..(((....)))))), the folding enthalpy in series [1] is -18.3 kcal/mol. Besides, the Tm in series [2] was 40.3 °C.

On to GCTGTTGGAAACAACGGC ((.((((....)))).)), for which the folding enthalpy in series [1] is -39.8 kcal/mol. In series [2], the Tm turned out to be 54.3 °C.

In the case of GATCACCCAGTGATC ((((((...)))))), the folding enthalpy in series [1] was -38.1 kcal/mol. Further, the Tm in series [2] stood at 57.2 °C.

Regarding GTGTTGGAAACAACAC ((((((....)))))), the folding enthalpy in series [1] was -35 kcal/mol. For the same sequence, the Tm in series [2] stood at 56.8 °C.

For the sequence GTCAAGGGAAACCTCGAC (((.(((....))).))), the folding enthalpy in series [1] was -19.1 kcal/mol. Besides, in series [2], the Tm came to 37.5 °C.

Turning to GCCTTGCGAAAGCTAGGC ((((.((....)).)))), the folding enthalpy in series [1] was -44.4 kcal/mol. Besides, the Tm in series [2] was 67.2 °C.

For GCGGACGAAAGTCACCGC ((((((....)))..))), in series [1], the folding enthalpy is -29.5 kcal/mol. In addition, in series [2], the Tm came to 51.5 °C.

For the sequence GATCAAGTAGTTGATC ((((((....)))))), the folding enthalpy in series [1] is -31.6 kcal/mol. The Tm in series [2] turned out to be 46.7 °C.

Take GCATTGCGAAAGCAGCGC ((..(((....)))..)): the folding enthalpy in series [1] is -16.1 kcal/mol. Further, the Tm in series [2] stood at 54.9 °C.

As to GCTTGCGAAAGCACCAGC ((((((....)))..))), in series [1], the folding enthalpy is -8.92 kcal/mol. For the same sequence, in series [2], the Tm stood at 34.8 °C.

With GATCGACTTTCGATC ((((((...)))))), the folding enthalpy in series [1] is -22.2 kcal/mol. The Tm in series [2] came to 51.7 °C.

Consider GACGGAACGAAAGTTGTC (((..(((....)))))), for which the folding enthalpy in series [1] is -19.2 kcal/mol. The Tm in series [2] is 30.7 °C.

Source of the values: the array DNA melting data of Ke et al. (doi:10.1101/2024.01.08.574731).
